In ChEMBL document CHEMBL5058577, “EUbOPEN Chemogenomics Library 2 (Multiplex)” (2022):

Test system: U2OS
Assay: Multiplex assay against U2OS
Assay type: toxicity, cell-based
Conditions: human
Summary of the method: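 Phenotypes for tubulin, mitochondrial mass and membrane permeability are expressed as per cents of healthy-nucleus cells. Cells were stained live at seeding with Hoechst33342, BioTracker Green Microtubule Cytoskeleton Dye, MitoTracker Red and Annexin V Alexa Fluor 680, then imaged after compound addition on a CQ1 microscope at 37°C and 5% CO2. Machine-learning gating in CellPathfinder separated Hoechst high-intensity objects from normal cells, divided normal cells by nuclear state (healthy, pyknosed, fragmented) and divided pyknosed cells into mitotic or apoptotic.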

[1] = 12 h, 1 µM, compound concentration 1 uM, replicate 1
[2] = 12 h, 1 µM, compound concentration 1 uM, replicate 2
[3] = 12 h, 10 µM, compound concentration 10 uM, replicate 1
[4] = 12 h, 10 µM, compound concentration 10 uM, replicate 2
[5] = 24 h, 1 µM, compound concentration 1 uM, replicate 1
[6] = 24 h, 1 µM, compound concentration 1 uM, replicate 2
[7] = 24 h, 10 µM, compound concentration 10 uM, replicate 1
[8] = 24 h, 10 µM, compound concentration 10 uM, replicate 2
[9] = 48 h, 1 µM, compound concentration 1 uM, replicate 1
[10] = 48 h, 1 µM, compound concentration 1 uM, replicate 2
[11] = 48 h, 10 µM, compound concentration 10 uM, replicate 1
[12] = 48 h, 10 µM, compound concentration 10 uM, replicate 2

CC(C)COc1ccc(CNC(=O)N(Cc2ccc(F)cc2)C2CCN(C)CC2)cc1 [PIMAVANSERIN]
Population Apoptotic (%) [1]: 84% | Population Fragmented Nuclei (%) [1]: 23% | Population Healthy Nuclei (%) [1]: 67% | Population Hoechst High Intensity Objects (%) [1]: 2% | Population Membrane Permeable-Phenotype (%) [1]: 6% | Population Mitochondria Different-Phenotype (%) [1]: 3% | Population Mitotic Cells (%) [1]: 16% | Population Normal (%) [1]: 97% | Population Pyknosed Nuclei (%) [1]: 9% | Population Tubulin-Different-Phenotype (%) [1]: 5% | Total Cell Count [1]: 265 | Population Apoptotic (%) [2]: 100% | Population Fragmented Nuclei (%) [2]: 11% | Population Healthy Nuclei (%) [2]: 80% | Population Hoechst High Intensity Objects (%) [2]: 0% | Population Mitochondria Different-Phenotype (%) [2]: 4% | Population Mitotic Cells (%) [2]: 0% | Population Normal (%) [2]: 99% | Population Pyknosed Nuclei (%) [2]: 7% | Population Tubulin-Different-Phenotype (%) [2]: 6% | Total Cell Count [2]: 136 | Population Apoptotic (%) [3]: 67% | Population Fragmented Nuclei (%) [3]: 23% | Population Healthy Nuclei (%) [3]: 48% | Population Hoechst High Intensity Objects (%) [3]: 5% | Population Membrane Permeable-Phenotype (%) [3]: 48% | Population Mitochondria Different-Phenotype (%) [3]: 73% | Population Mitotic Cells (%) [3]: 32% | Population Normal (%) [3]: 94% | Population Pyknosed Nuclei (%) [3]: 27% | Population Tubulin-Different-Phenotype (%) [3]: 77% | Total Cell Count [3]: 202 | Population Apoptotic (%) [4]: 71% | Population Fragmented Nuclei (%) [4]: 18% | Population Healthy Nuclei (%) [4]: 54% | Population Hoechst High Intensity Objects (%) [4]: 4% | Population Membrane Permeable-Phenotype (%) [4]: 26% | Population Mitochondria Different-Phenotype (%) [4]: 70% | Population Mitotic Cells (%) [4]: 28% | Population Normal (%) [4]: 95% | Population Pyknosed Nuclei (%) [4]: 26% | Population Tubulin-Different-Phenotype (%) [4]: 52% | Total Cell Count [4]: 124 | Population Apoptotic (%) [5]: 92% | Population Fragmented Nuclei (%) [5]: 22% | Population Healthy Nuclei (%) [5]: 67% | Population Hoechst High Intensity Objects (%) [5]: 2% | Population Membrane Permeable-Phenotype (%) [5]: 10% | Population Mitochondria Different-Phenotype (%) [5]: 4% | Population Mitotic Cells (%) [5]: 7% | Population Normal (%) [5]: 97% | Population Pyknosed Nuclei (%) [5]: 9% | Population Tubulin-Different-Phenotype (%) [5]: 6% | Total Cell Count [5]: 294 | Population Apoptotic (%) [6]: 78% | Population Fragmented Nuclei (%) [6]: 11% | Population Healthy Nuclei (%) [6]: 80% | Population Hoechst High Intensity Objects (%) [6]: 1% | Population Membrane Permeable-Phenotype (%) [6]: 11% | Population Mitochondria Different-Phenotype (%) [6]: 8% | Population Mitotic Cells (%) [6]: 21% | Population Normal (%) [6]: 98% | Population Pyknosed Nuclei (%) [6]: 8% | Total Cell Count [6]: 163 | Population Apoptotic (%) [7]: 88% | Population Fragmented Nuclei (%) [7]: 28% | Population Healthy Nuclei (%) [7]: 40% | Population Hoechst High Intensity Objects (%) [7]: 10% | Population Membrane Permeable-Phenotype (%) [7]: 32% | Population Mitochondria Different-Phenotype (%) [7]: 67% | Population Mitotic Cells (%) [7]: 11% | Population Normal (%) [7]: 89% | Population Pyknosed Nuclei (%) [7]: 31% | Population Tubulin-Different-Phenotype (%) [7]: 49% | Total Cell Count [7]: 214 | Population Apoptotic (%) [8]: 79% | Population Fragmented Nuclei (%) [8]: 16% | Population Healthy Nuclei (%) [8]: 50% | Population Hoechst High Intensity Objects (%) [8]: 3% | Population Membrane Permeable-Phenotype (%) [8]: 30% | Population Mitochondria Different-Phenotype (%) [8]: 75% | Population Mitotic Cells (%) [8]: 20% | Population Normal (%) [8]: 96% | Population Pyknosed Nuclei (%) [8]: 33% | Total Cell Count [8]: 135 | Population Apoptotic (%) [9]: 87% | Population Fragmented Nuclei (%) [9]: 19% | Population Healthy Nuclei (%) [9]: 68% | Population Hoechst High Intensity Objects (%) [9]: 2% | Population Membrane Permeable-Phenotype (%) [9]: 6% | Population Mitochondria Different-Phenotype (%) [9]: 5% | Population Mitotic Cells (%) [9]: 12% | Population Normal (%) [9]: 97% | Population Pyknosed Nuclei (%) [9]: 12% | Population Tubulin-Different-Phenotype (%) [9]: 4% | Total Cell Count [9]: 393 | Population Apoptotic (%) [10]: 92% | Population Fragmented Nuclei (%) [10]: 12% | Population Healthy Nuclei (%) [10]: 76% | Population Hoechst High Intensity Objects (%) [10]: 1% | Population Membrane Permeable-Phenotype (%) [10]: 5% | Population Mitotic Cells (%) [10]: 7% | Population Normal (%) [10]: 98% | Population Pyknosed Nuclei (%) [10]: 11% | Population Tubulin-Different-Phenotype (%) [10]: 2% | Total Cell Count [10]: 234 | Population Apoptotic (%) [11]: 98% | Population Fragmented Nuclei (%) [11]: 38% | Population Healthy Nuclei (%) [11]: 19% | Population Hoechst High Intensity Objects (%) [11]: 13% | Population Membrane Permeable-Phenotype (%) [11]: 40% | Population Mitochondria Different-Phenotype (%) [11]: 56% | Population Mitotic Cells (%) [11]: 1% | Population Normal (%) [11]: 86% | Population Pyknosed Nuclei (%) [11]: 42% | Population Tubulin-Different-Phenotype (%) [11]: 54% | Total Cell Count [11]: 222 | Population Apoptotic (%) [12]: 95% | Population Healthy Nuclei (%) [12]: 15% | Population Hoechst High Intensity Objects (%) [12]: 8% | Population Membrane Permeable-Phenotype (%) [12]: 66% | Population Mitochondria Different-Phenotype (%) [12]: 80% | Population Mitotic Cells (%) [12]: 4% | Population Normal (%) [12]: 91% | Population Pyknosed Nuclei (%) [12]: 45% | Population Tubulin-Different-Phenotype (%) [12]: 71% | Total Cell Count [12]: 146
